What was measured:
[1] = Irreversible inhibition of SARS coronavirus Urbani 3CL protease (9985 to 10902) using TAMRA-SITSAVLQSGFRKMK(DABCYL)-OH as substrate measured for 10 mins by FRET assay
Method in brief: (§1)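 SARS CoV-1 3CLpro FRET assay; each value calculated from at least eight data points, with at least two independent determinations.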

[2] = test system: SARS-CoV; experiment: Antiviral activity against SARS COV-1 infected in monkey vero 76 cells assessed as reduction in virus-induced cytopathic effect measured after 66 hrs by neutral red method or cell titer glo-based luminescence assay; type: functional, organism-based; details: Severe acute respiratory syndrome-related coronavirus
[3] = Reversible inhibition of SARS coronavirus Urbani 3CL protease(9985 to 10902) using TAMRA-SITSAVLQSGFRKMK(DABCYL)-OH as substrate measured for 10 mins by FRET assay; method in brief: as §1
[4] = test system: SARS coronavirus Urbani; experiment: Irreversible inhibition of SARS coronavirus Urbani 3CL protease (9985 to 10902) assessed as first order inhibition rate constant (Kobs/I ratio) using TAMRA-SITSAVLQSGFRKMK(DABCYL)-OH as substrate measured for 10 mins by FRET assay
Method in brief: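 SARS CoV-1 3CL protease activity was monitored by a FRET read-out. Irreversible, time-dependent inactivation was expressed as kobs/I. Each value was calculated from at least eight data points, with at least two independent determinations.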

[5] = test system: SARS coronavirus Urbani; experiment: Irreversible inhibition of SARS coronavirus Urbani 3CL protease (9985 to 10902) at 1 uM using TAMRA-SITSAVLQSGFRKMK(DABCYL)-OH as substrate measured for 10 mins by FRET assay relative to control
[6] = Metabolic stability in human plasma assessed as half-life at 1 uM incubated for 60 mins by LC/MS analysis; type: ADME, cell-free
[7] = Solubility of the compound in vehicle formulations; type: physicochemical
[8] = Glutathione reactivity in pH 7.8 Tris buffer assessed as half-life at 1 uM measured after 30 mins by LC/MS analysis; type: ADME
[9] = Permeability of compound in human Caco-2 cells; type: ADME, cell-based

Row | SMILES | IC50 [1] | EC50 [2] | IC50 [3] | further results
1 | COc1cccc2[nH]c(C(=O)N[C@@H](CC(C)C)C(=O)N[C@@H](C[C@@H]3CCNC3=O)C(=O)COC(=O)c3ccccc3C#N)cc12 | 17 nM | – | – | –
2 | COCC(=O)[C@H](C[C@@H]1CCNC1=O)NC(=O)[C@H](CC(C)C)NC(=O)c1cc2ccccc2[nH]1 | – | 45000 nM | 131 nM | –
3 | COc1cccc2[nH]c(C(=O)N[C@@H](CC(C)C)C(=O)N[C@@H](C[C@@H]3CCNC3=O)C(=O)COC(=O)c3ccc(C#N)cc3)cc12 | 53 nM | – | – | –
4 | CCOCC(=O)[C@H](C[C@@H]1CCNC1=O)NC(=O)[C@H](CC(C)(C)C)NC(=O)c1cc2ccccc2[nH]1 | – | 20000 nM | 112 nM | –
5 | CC(=O)N[C@@H](CC(C)C)C(=O)N[C@@H](C[C@@H]1CCNC1=O)C(=O)COC(=O)c1c(Cl)cccc1Cl | 1030 nM | – | – | –
6 | COc1cccc2[nH]c(C(=O)N[C@@H](CC(C)C)C(=O)N[C@@H](C[C@@H]3CCNC3=O)C(=O)COC(=O)c3c(F)cccc3F)cc12 | – | – | – | K [4]: 12800 M⁻¹ s⁻¹
7 | CC(C)(C)C[C@H](NC(=O)c1cc2ccccc2[nH]1)C(=O)N[C@@H](C[C@@H]1CCNC1=O)C(=O)CO | – | 17000 nM | 20 nM | –
8 | CC(C)C[C@H](NC(=O)[C@H]1CCCO1)C(=O)N[C@@H](C[C@@H]1CCNC1=O)C(=O)COC(=O)c1c(Cl)cccc1Cl | – | – | – | K [4]: 5830 M⁻¹ s⁻¹
9 | CC(C)C[C@H](NC(=O)OC(C)(C)C)C(=O)N[C@@H](C[C@@H]1CCNC1=O)C(=O)COC(=O)c1c(Cl)cccc1Cl | – | – | – | inhibition [5]: 24%
10 | COc1cccc2[nH]c(C(=O)N[C@@H](CC(C)C)C(=O)N[C@@H](C[C@@H]3CCNC3=O)C(=O)COC(=O)c3ccc(Cl)cc3O)cc12 | – | – | – | K [4]: 11500 M⁻¹ s⁻¹
11 | COCC(=O)[C@H](C[C@@H]1CCNC1=O)NC(=O)[C@H](CC(C)C)NC(=O)c1cc2c(OC)cccc2[nH]1 | – | 31000 nM | 53 nM | –
12 | COc1cccc2[nH]c(C(=O)N[C@@H](CC(C)C)C(=O)N[C@@H](C[C@@H]3CCNC3=O)C(=O)CCl)cc12 | – | – | – | K [4]: 283000 M⁻¹ s⁻¹
13 | COc1cccc(OC)c1C(=O)OCC(=O)[C@H](C[C@@H]1CCNC1=O)NC(=O)[C@H](CC(C)C)NC(=O)c1cc2c(OC)cccc2[nH]1 | 205 nM | – | – | –
14 | COc1cccc2[nH]c(C(=O)N[C@@H](CC(C)C)C(=O)N[C@@H](C[C@@H]3CCNC3=O)C(=O)COC(=O)c3ccc(F)cc3)cc12 | 82 nM | – | – | –
15 | COc1cccc2[nH]c(C(=O)N[C@@H](CC(C)C)C(=O)N[C@@H](C[C@@H]3CCNC3=O)C(=O)COC(=O)c3c(Cl)cccc3Cl)cc12 | – | 290 nM | – | half-life at 1 µM [6]: > 4 h; solubility [7]: Insoluble; K [4]: 63000 M⁻¹ s⁻¹; half-life at 1 µM [8]: > 1 h
16 | COc1cccc2[nH]c(C(=O)N[C@@H](CC(C)C)C(=O)N[C@@H](C[C@@H]3CCNC3=O)C(=O)COC(=O)c3ccc(C)cc3)cc12 | 87 nM | – | – | –
17 | COc1cccc2[nH]c(C(=O)N[C@@H](CC(C)C)C(=O)N[C@@H](C[C@@H]3CCNC3=O)C(=O)COC(=O)C(C)(C)C)cc12 | 230 nM | – | – | –
18 | COc1ccc(C(=O)OCC(=O)[C@H](C[C@@H]2CCNC2=O)NC(=O)[C@H](CC(C)C)NC(=O)c2cc3c(OC)cccc3[nH]2)cc1 | 79 nM | – | – | –

Row | SMILES | IC50 [1] | EC50 [2] | IC50 [3] | further results
19 | COc1cccc2[nH]c(C(=O)N[C@@H](CC(C)(C)C)C(=O)N[C@@H](C[C@@H]3CCNC3=O)C(=O)CO)cc12 | – | 10000 nM | 7 nM | permeability [9]: Impermeable
20 | CC(C)C[C@H](NC(=O)c1nc2ccccc2[nH]1)C(=O)N[C@@H](C[C@@H]1CCNC1=O)C(=O)COC(=O)c1c(Cl)cccc1Cl | – | – | – | K [4]: 30300 M⁻¹ s⁻¹
21 | COc1cccc2[nH]c(C(=O)N[C@@H](Cc3ccccc3)C(=O)N[C@@H](C[C@@H]3CCNC3=O)C(=O)CO)cc12 | – | 47000 nM | 103 nM | permeability [9]: Impermeable
22 | COc1cccc2[nH]c(C(=O)N[C@@H](CC(C)C)C(=O)N[C@@H](C[C@@H]3CCNC3=O)C(=O)COC(=O)c3ccc(Cl)cc3)cc12 | 97 nM | – | – | –
23 | CC(C)C[C@H](NC(=O)c1cc2ccccc2[nH]1)C(=O)N[C@@H](C[C@@H]1CCNC1=O)C(=O)CO | – | 20000 nM | 38 nM | –
24 | COc1cccc2[nH]c(C(=O)N[C@@H](CC(C)C)C(=O)N[C@@H](C[C@@H]3CCNC3=O)C(=O)COC(=O)c3c(C)cccc3C)cc12 | 74 nM | – | – | –
25 | COCC(=O)[C@H](C[C@@H]1CCNC1=O)NC(=O)[C@H](CC(C)(C)C)NC(=O)c1cc2c(OC)cccc2[nH]1 | – | 32000 nM | 35 nM | –
26 | COc1cccc2[nH]c(C(=O)N[C@@H](CC3CCCCC3)C(=O)N[C@@H](C[C@@H]3CCNC3=O)C(=O)CO)cc12 | – | 14000 nM | 44 nM | permeability [9]: Impermeable
27 | CCCC[C@H](NC(=O)c1cc2c(OC)cccc2[nH]1)C(=O)N[C@@H](C[C@@H]1CCNC1=O)C(=O)CO | – | 10000 nM | 20 nM | permeability [9]: Impermeable
28 | COc1cccc2[nH]c(C(=O)N(C)[C@@H](CC(C)C)C(=O)N[C@@H](C[C@@H]3CCNC3=O)C(=O)CO)cc12 | – | 19000 nM | 83 nM | permeability [9]: Impermeable
29 | COCC(=O)[C@H](C[C@@H]1CCNC1=O)NC(=O)[C@H](CC(C)(C)C)NC(=O)c1cc2ccccc2[nH]1 | – | 46000 nM | 105 nM | –
30 | COCC(=O)[C@H](C[C@@H]1CCNC1=O)NC(=O)[C@H](CC(C)(C)C)NC(=O)[C@H]1CCCO1 | – | > 100000 nM | 1080 nM | –
31 | COc1cccc2[nH]c(C(=O)N[C@@H](CC(C)C)C(=O)N[C@@H](C[C@@H]3CCNC3=O)C(=O)COC(=O)C3CC3)cc12 | 182 nM | – | – | –
32 | CC(C)(C)C[C@H](NC(=O)[C@H]1CCCO1)C(=O)N[C@@H](C[C@@H]1CCNC1=O)C(=O)CO | – | 33000 nM | 91 nM | –
33 | COc1cccc2[nH]c(C(=O)N[C@@H](CC(C)C)C(=O)N[C@@H](C[C@@H]3CCNC3=O)C(=O)COC(=O)c3ccccc3)cc12 | 86 nM | – | – | –
34 | COc1cccc2[nH]c(C(=O)N[C@@H](CC(C)C)C(=O)N[C@@H](C[C@@H]3CCNC3=O)C(=O)COC(C)=O)cc12 | 220 nM | – | – | –
35 | COc1cccc2[nH]c(C(=O)N[C@@H](CC(C)C)C(=O)N[C@@H](C[C@@H]3CCNC3=O)C(=O)COC(=O)c3ccc(C#N)cc3F)cc12 | – | – | – | K [4]: 13300 M⁻¹ s⁻¹
36 | COc1cccc2[nH]c(C(=O)N[C@@H](CCC(C)C)C(=O)N[C@@H](C[C@@H]3CCNC3=O)C(=O)CO)cc12 | – | 33000 nM | 34 nM | permeability [9]: Impermeable

— ChEMBL document CHEMBL4699574, “Discovery of Ketone-Based Covalent Inhibitors of Coronavirus 3CL Proteases for the Potential Therapeutic Treatment of COVID-19” (J Med Chem, 2020)
